How the values were obtained:
[1] = melting temperature; fluorescence melt of hairpins on a sequencing array, two-state fit, raised by 9.35 °C to match UV melts; settings: sodium 0.088 M
Summary of the method: (§1)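 Folding enthalpy and melting temperature were estimated with bootstrapped two-state fits and combined across four replicates by inverse-variance weighting, with fitted temperatures raised by 9.35 °C to match UV melts. The data were Cy3 fluorescence of library hairpins, with annealed Cy3 and quencher oligos, on a sequenced MiSeq flow cell in 50 mM Na-HEPES pH 8.0, 25 mM NaCl, imaged in 2.5 °C steps up to 60 °C and normalised to pre-quench Cy3 and control constructs.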

[2] = folding enthalpy; higher = less favourable; fluorescence melt of hairpins on a sequencing array, two-state fit; settings: sodium 0.088 M
Summary of the method: as §1

Sequence	Tm [1] [°C]	folding enthalpy [2] [kcal/mol]
GCCGAGCGAAAGCTCCGC ((.((((....)))).))	55.7	-18
GCCGAGCGAAAGCTGTGC ((..(((....)))..))	41.2	-15.2
GCCGATGGAAACATCAGC ((.((((....)))).))	41.5	-24.5
GCCGATGGAAACGTCGGC (((((.(....).)))))	62.7	-44.9
GCCGCAGGAAACTGCGAC (.(((((....))))).)	48.8	-13.1
GCCGCCCCGAAAGGGGGC (((..(((....))))))	67.5	-6.87
GCCGCCGAAAGGCGCGGC ((((((....)))..)))	69.3	-11.2
GCCGCCGAAAGGCTGGGC ((((((....)))..)))	64.8	-20.4
GCCGCGCGAAAGCGATGC ((..(((....)))..))	45.3	-15.2
GCCGCGCGAAAGCGCCGC ((.((((....)))).))	59.7	-16.6
GCCGCGCGAAAGCTCTGC ((.(.((....)).).))	30.7	-10.9
GCCGGAGGAAACCCCAGC ((.((.(....).)).))	16.8	-6.86
GCCGGAGGAAACCCCGAC (.(((.(....).))).)	30.2	-6.74
GCCGGCGAAAGCCTGGC ((((((....))).)))	68.8	-24.8
GCCGGCGGAAACACCGGC (((((.(....).)))))	66.8	-44.1
GCCGGGCGAAAGCCACGC ((..(((....)))..))	50	-12.7
GCCGGGCGAAAGCCATGC ((..(((....)))..))	42.4	-14.4
GCCGGGGCGAAAGCCGGC (((..(((....))))))	69	-20
GCCGGTCGAAAGACGGC (((.(((....))))))	67.6	-30.1
GCCGGTCGAAAGACTGGC (((.(((....))).)))	68.3	-32
GCCGGTGGAAACATCGGC ((((.((....)).))))	58.9	-45.8
GCCGGTGGAAACGCTGGC (((.(.(....).).)))	50.8	-40.9
GCCGGTTCGAAAGAAGGC (((..(((....))))))	38.8	-22.8

Sequence	Tm [1] [°C]	folding enthalpy [2] [kcal/mol]
GCCGTACGAAAGTAGGGC (((.(((....))).)))	60.1	-40.8
GCCGTACGAAAGTATGGC (((.(((....))).)))	61.4	-42.8
GCCGTATCGAAAGATGGC (((..(((....))))))	47.4	-9.59
GCCGTCCGAAAGGAAGGC (((.(((....))).)))	67	-36.4
GCCGTCGAAAGACACGGC ((((((....)))..)))	54.6	-27.5
GCCGTCGAAAGACGCGGC ((((((....)))..)))	61.3	-15
GCCGTGCGAAAGCAATGC ((..(((....)))..))	39.2	-11.2
GCCGTGCGAAAGCAGAGC ((..(((....)))..))	51.9	-13.5
GCCGTGCGAAAGCAGGC (((.(((....))))))	68.2	-23.7
GCCGTGCGAAAGCCCAGC ((.(.((....)).).))	29.4	-10.3
GCCGTGCGAAAGCCCTGC ((.(.((....)).).))	30.3	-9.62
GCCGTGCGAAAGCCGGGC (((..((....))..)))	65.3	-15.1
GCCGTGCGAAAGCGCCGC ((.(.((....)).).))	50	-14.4
GCCGTGGGAAACCGTGGC (((..((....))..)))	47.4	-28.2
GCCGTTGGAAACAACAGC ((.((((....)))).))	41.6	-18.7
GCCTAACGAAAGTTTGGC (((.(((....))).)))	54.2	-50.4
GCCTAAGAAATTAGGC ((((((....))))))	52.5	-28.8
GCCTAAGGAAACTTAGAC (.(((((....))))).)	27.8	-19.8
GCCTACACGAAAGTGGGC (((..(((....))))))	50.5	-22.2
GCCTACCGAAAGGTGGC (((.(((....))))))	57	-25.4
GCCTACCGAAAGGTGGGC (((.(((....))).)))	69.1	-38.6
GCCTACGAAAGTAGTGGC ((((((....)))..)))	48.4	-24.3
GCCTACGAAAGTATGGGC ((((((....)))..)))	46.5	-34.8

Sequence	Tm [1] [°C]	folding enthalpy [2] [kcal/mol]
GCCTACGGAAACGCAGGC ((((.((....)).))))	52.6	-27.6
GCCTAGCGAAAGCGAAGC ((.(.((....)).).))	41.9	-16.1
GCCTAGCGAAAGCGACGC ((.(.((....)).).))	47.8	-15.3
GCCTAGCGAAAGCTCAGC ((..(((....)))..))	34.7	-14.6
GCCTAGCGAAAGCTGAGC ((..(((....)))..))	48.8	-10.7
GCCTAGCGAAAGCTGCGC ((..(((....)))..))	49.6	-17.6
GCCTAGCGAAAGCTGTGC ((..(((....)))..))	41.2	-13
GCCTAGGGAAACCTGGGC (((.(((....))).)))	55.1	-38.3
GCCTATACGAAAGTAGGC (((..(((....))))))	48.3	-28.6
GCCTATGGAAACACAGGC ((((.((....)).))))	40	-31.7
GCCTATGGAAACATGGGC (((.(((....))).)))	51.7	-46.6
GCCTCCGAAAGGATAGGC ((((((....)))..)))	53.2	-37.1
GCCTCCGCGAAAGCGGGC (((..(((....))))))	52.2	-5.39
GCCTCGCGAAAGCACGGC (((..((....))..)))	54.1	-22.5
GCCTCGCGAAAGCCGGGC (((..((....))..)))	55.8	-22.5
GCCTCGCGAAAGCGCGGC (((.(((....))).)))	61.3	-40.8
GCCTCGCGAAAGCGCTGC ((..(((....)))..))	38.5	-10.4
GCCTCGCGAAAGCTATGC ((.(.((....)).).))	15.9	-4.77
GCCTCGGGAAACTGAGGC (((((.(....).)))))	59.4	-37.1
GCCTCGTCGAAAGACGGC (((..(((....))))))	49.6	-8.04
GCCTCTCGAAAGAGCGGC (((.(((....))).)))	53.4	-37
GCCTCTGGAAACGGAGGC (((((.(....).)))))	57.5	-40.7
GCCTGACGAAAGTCGGC (((.(((....))))))	63.1	-23.2

Sequence	Tm [1] [°C]	folding enthalpy [2] [kcal/mol]
GCCTGAGGAAACTCAAGC ((.((((....)))).))	35.1	-21.6
GCCTGCGAAAGCAAGGGC ((((((....)))..)))	61.3	-18.7
GCCTGCGAAAGCAGTGGC ((((((....)))..)))	57.1	-14.8
GCCTGCGGAAACACAGGC (((((.(....).)))))	52.4	-40.8
GCCTGCGGAAACGCAAGC ((.((((....)))).))	48	-18.5
GCCTGCGGAAACGTAGGC ((((.((....)).))))	58	-28
GCCTGGCGAAAGCCAAGC ((.((((....)))).))	57.7	-17.5
GCCTGGCGAAAGCGAGGC ((((.((....)).))))	68.2	-26.8
GCCTGGCGAAAGCTATGC ((.(.((....)).).))	37.5	-12.5
GCCTGGGGAAACCTAGGC ((((.((....)).))))	54.4	-31.5
GCCTGTCCGAAAGGAGGC (((..(((....))))))	46.6	-19.2
GCCTGTCGAAAGACTGGC (((.(((....))).)))	61.2	-39.1
GCCTGTGGAAACACAAGC ((.((((....)))).))	38.6	-22.5
GCCTTACGAAAGTAGGGC (((.(((....))).)))	57.3	-37.1
GCCTTAGCGAAAGCTGGC (((..(((....))))))	51.5	-21
GCCTTAGGAAACCAAGGC (((((.(....).)))))	45.2	-27.4
GCCTTAGGAAACTAGGGC (((.(((....))).)))	45.5	-34.3
GCCTTCCGAAAGGAGGC (((.(((....))))))	59.4	-29.8
GCCTTCGAAAGAACAGGC ((((((....)))..)))	40.9	-26.7
GCCTTCGAAAGAACGGGC ((((((....)))..)))	41	-23
GCCTTCGAAAGAAGAGGC ((((((....)))..)))	46	-23.4

Reference: the array DNA melting data of Ke et al. (doi:10.1101/2024.01.08.574731)
